Test results published in ChEMBL document CHEMBL3769316, “Discovery of novel heteroarylmethylcarbamodithioates as potent anticancer agents: Synthesis, structure-activity relationship analysis and biological evaluation” (Eur J Med Chem, 2016).
Calls of active or inactive are those of the source. The calls are words filed in the database; no cut-off is given here.

Tests used:
Format in all cases: functional, cell-based
[1] = test system: SK-BR-3; assay: Cytotoxicity against human SK-BR-3 cells after 72 hrs by alamar blue assay; settings: SK-BR-3, 72 h
In short: (§1)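 Cells seeded and cultured overnight, then exposed to compound at varying concentrations for 72 h. Cells were then incubated 2-4 h in medium containing 10% Alamar blue, and fluorescence was read at ex 530/em 590 nm. Dose-response curves used at least five concentrations, and IC50 (50% growth inhibition) was taken from these curves. Culture was at 37 °C.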

[2] = test system: MDA-MB-468; assay: Cytotoxicity against human MDA-MB-468 cells after 72 hrs by alamar blue assay; settings: MDA-MB-468, 72 h; in short: as §1
[3] = Cytotoxicity against human Bel7402 cells after 72 hrs by alamar blue assay; settings: Bel-7402, 72 h; in short: as §1
[4] = Cytotoxicity against human HL60 cells after 72 hrs by alamar blue assay; settings: HL-60, 72 h; in short: as §1
[5] = test system: PC-3; assay: Induction of mitotic arrest in human PC3 cells assessed as increase in multipolar spindle formation at 40 nM after 6 hrs using DAPI staining by immunofluorescence-based laser scanning confocal microscopy
In short: (§2)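 PC-3 cells on confocal dishes were exposed 6 h to compound (2 µM) or taxol (40 nM), then fixed in 4% paraformaldehyde overnight at 4 °C and blocked. They were stained overnight at 4 °C with anti-β-tubulin and anti-γ-tubulin (1:100 each), then 1 h with Alexa Fluor 488/647 secondaries, and co-stained for DNA. Spindles and centrosomes were imaged by confocal microscopy.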

[6] = test system: PC-3; assay: Induction of mitotic arrest in human PC3 cells assessed as increase in histone H3 phosphorylation at Ser10 at 40 nM after 24 hrs by Western blot method
In short: (§3)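 PC-3 cells were treated 24 h with compound (0.5-4 µM) or taxol (40 nM) as positive control, then lysed in RIPA with PMSF and protease inhibitors. Lysates were run on SDS-PAGE and transferred to PVDF, which was blocked with 5% milk for 1 h. Membranes were probed overnight at 4 °C for MPM-2 (1:1000), phospho-H3 (1:600) or β-actin (1:1000), followed by HRP secondary and chemiluminescence.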

[7] = test system: PC-3; assay: Induction of mitotic arrest in human PC3 cells assessed as increase in supernumerary centrosome formation at 40 nM after 6 hrs using DAPI staining by immunofluorescence-based laser scanning confocal microscopy; in short: as §2
[8] = test system: PC-3; assay: Induction of mitotic arrest in human PC3 cells assessed as increase in MPM-2 level at 40 nM after 24 hrs by Western blot method; in short: as §3

Row | SMILES | IC50 [1] [µM] | IC50 [2] [µM] | IC50 [3] [µM] | IC50 [4] [µM] | Activity [5] | Activity [6] | Activity [7] | Activity [8]
1 | NC(=O)CCSC(=S)NCc1cccnc1 | 1.16 | 4.63 | 3.33 | – | – | – | – | –
2 | N#CCCSC(=S)NCc1cnc2ccccc2c1 | – | – | 96.4 | 5.18 | – | – | – | –
3 | S=C(NCc1cccnc1)SCCn1nc2ccccc2n1 | 0.98 | 11.6 | 2.66 | – | – | – | – | –
4 | S=C(NCc1cccnc1)SCCc1nc2ccccc2s1 | 1.39 | 9.71 | 3.56 | – | – | – | – | –
5 | CC(=O)CCSC(=S)NCc1cccnc1 | 1.12 | 4.22 | 3.43 | – | – | – | – | –
6 | N#CCCSC(=S)NCc1cnc(N2CCOCC2)nc1 | – | – | 22.4 | 5.03 | – | – | – | –
7 | CCOP(=O)(CCSC(=S)NCc1cccnc1)OCC | 51 | 60.4 | 50.8 | – | – | – | – | –
8 | S=C(NCc1cccnc1)SCCc1nc(-c2ccccc2)no1 | 1.29 | 10.1 | 2.8 | – | – | – | – | –
9 | Cc1c(CNC(=S)SCCC#N)cnn1-c1ccccc1 | – | – | 24.9 | 6.05 | – | – | – | –
10 | S=C(NCc1cccnc1)SCCc1nnc(-c2cccs2)o1 | 1.07 | 3.41 | 1.34 | – | – | – | – | –
11 | Cc1cc(CNC(=S)SCCC#N)n(C)n1 | – | – | 4.26 | 4.17 | – | – | – | –
12 | O=C(CCSC(=S)NCc1cccnc1)NCc1ccccc1 | > 100 | > 100 | > 100 | – | – | – | – | –
13 | S=C(NCc1cccnc1)SCCc1nnc(-c2cccnc2)o1 | 0.8 | 3.16 | 1.37 | – | – | – | – | –
14 | N#CCCSC(=S)NCc1nnc(-c2ccccc2)s1 | – | – | 18.7 | 11.8 | – | – | – | –
15 | N#CCCSC(=S)NCc1cccnc1 | 2.84 | 9.53 | 1.03 | 0.74 | – | – | – | –
16 | Fc1ccccc1-c1nnc(CCSC(=S)NCc2cccnc2)o1 | 4.69 | 3.42 | 5.54 | – | – | – | – | –
17 | O=S(=O)(O)CCCSC(=S)NCc1cccnc1 | 6.77 | 11.1 | 6.59 | – | – | – | – | –
18 | Cc1nc(-c2ccccc2)oc1CNC(=S)SCCC#N | – | – | 17.9 | 7.88 | – | – | – | –
19 | CCCCOC(=O)CCSC(=S)NCc1cccnc1 | 4.46 | 12.8 | 6.35 | – | – | – | – | –
20 | COc1ccc(-c2nnc(CCSC(=S)NCc3cccnc3)o2)cc1 | 2.96 | 5.22 | 1.54 | – | – | – | – | –
21 | S=C(NCc1cccnc1)SCCc1nnc(-c2cc3ccccc3s2)o1 | 5.32 | 6.77 | 6.89 | – | – | – | – | –

Row | SMILES | IC50 [1] [µM] | IC50 [2] [µM] | IC50 [3] [µM] | IC50 [4] [µM] | Activity [5] | Activity [6] | Activity [7] | Activity [8]
22 | N#CCCSC(=S)NCc1cncs1 | – | – | 296 | 109 | – | – | – | –
23 | CC(=O)O[C@H]1C(=O)[C@@]2(C)[C@H]([C@H](OC(=O)c3ccccc3)[C@]3(O)C[C@H](OC(=O)[C@H](O)[C@@H](NC(=O)c4ccccc4)c4ccccc4)C(C)=C1C3(C)C)[C@]1(OC(C)=O)CO[C@@H]1C[C@@H]2O | – | – | – | – | Active | Active | Active | Active
24 | CC1(C)OB(CCCSC(=S)NCc2cccnc2)OC1(C)C | 6.82 | 6.62 | 4.27 | – | – | – | – | –
25 | S=C(NCc1cccnc1)SCCc1nnc(-c2cc[nH]c2)o1 | 0.82 | 2.04 | 1.17 | – | – | – | – | –
26 | OCCSC(=S)NCc1cccnc1 | 1.32 | 6.61 | 3.65 | – | – | – | – | –
27 | S=C(NCc1cccnc1)SCCc1nc2ccccc2o1 | 0.82 | 4.3 | 2.88 | – | – | – | – | –
28 | O=C(O)CCSC(=S)NCc1cccnc1 | 7.97 | 9.32 | 7.42 | – | – | – | – | –
29 | S=C(NCc1cccnc1)SCCc1nnc(-c2ccc3ccccc3n2)o1 | 0.79 | 3.5 | 1.95 | – | – | – | – | –
30 | O=[N+]([O-])c1ccc(-c2nnc(CCSC(=S)NCc3cccnc3)o2)cc1 | 1.54 | 4.6 | 1.84 | – | – | – | – | –
31 | S=C(NCc1cccnc1)SCCc1nc2ccccc2[nH]1 | 1.69 | 11.5 | 9.3 | – | – | – | – | –
32 | S=C(NCc1cccnc1)SCCc1nnc(-c2cnccn2)o1 | 1.29 | 1.71 | 1.43 | – | – | – | – | –
33 | S=C(NCc1cccnc1)SCCc1nnc(-c2ccsc2)o1 | 1.03 | 3.26 | 1.23 | – | – | – | – | –
34 | N#CCCSC(=S)NCc1nnc(-c2ccccc2)o1 | – | – | 25.7 | 14.2 | – | – | – | –
35 | S=C(NCc1cccnc1)SCCc1nnc(-c2ccc3ncccc3c2)o1 | 0.85 | 1.69 | 1.79 | – | – | – | – | –
36 | Cn1cccc1CNC(=S)SCCC#N | – | – | 227 | 282 | – | – | – | –
37 | FC(F)(F)c1ccc(-c2nnc(CCSC(=S)NCc3cccnc3)o2)cc1 | 2.4 | 5.49 | 1.22 | – | – | – | – | –
38 | CN1CCOc2cc(CNC(=S)SCCC#N)cnc21 | – | – | 327 | 82.8 | – | – | – | –
39 | Cc1cc(-c2nnc(CCSC(=S)NCc3cccnc3)o2)no1 | 1.73 | 6.14 | 1.68 | – | – | – | – | –
40 | S=C(NCc1cccnc1)SCCc1nnc(-c2ccco2)o1 | 0.81 | 3.32 | 1.59 | – | – | – | – | –
41 | S=C(NCc1cccnc1)SCCc1nnn[nH]1 | > 100 | > 100 | 57.7 | – | – | – | – | –
42 | S=C(NCc1cccnc1)SCCc1nnc(-c2ccc(Cl)cc2)o1 | 0.86 | 1.98 | 1.26 | – | – | – | – | –
